Measurements from ChEMBL document CHEMBL5113533 (J Med Chem, 2022).
Active and inactive are the calls of the source.

What was measured:
Format in all cases: functional, cell-based
[1] = system: THP-1; test: Antiinflammatory activity against LPS-stimulated human THP-1 cells assessed reduction in TNFalpha level pretreated at 5 uM for 1 hr followed by LPS stimulation and measured upto 24 hrs by ELISA analysis
How it was run: (§1)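 THP-1 cells pre-treated with compound for 1 h (5 μM or 1 μM, depending on the compound), then stimulated with 100 ng/mL LPS. Culture supernatant was taken at 24 h, and TNF-α, IL-6 or IL-1β was measured by sandwich ELISA at 450 nm with 540 nm correction; four biological replicates.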

[2] = system: THP-1; test: Antiinflammatory activity against LPS-stimulated human THP-1 cells assessed reduction in IL-6 level pretreated at 5 uM for 1 hr followed by LPS stimulation and measured upto 24 hrs by ELISA analysis; how it was run: as §1
[3] = system: THP-1; test: Antiinflammatory activity against LPS-stimulated human THP-1 cells assessed reduction in IL-1beta level pretreated at 5 uM for 1 hr followed by LPS stimulation and measured upto 24 hrs by ELISA analysis; how it was run: as §1
[4] = system: THP-1; test: Antiinflammatory activity against LPS-stimulated human THP-1 cells assessed as blockage of inflammatory phenotype by measuring m/z ratio at 5 uM pretreated for 1 hr followed by LPS stimulation and measured upto 24 hrs
How it was run: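 THP-1 cells at 1 million/mL, pre-treated with compound at 5 μM for 1 h in technical triplicate, then 100 ng/mL LPS for 24 h. Pellets frozen on dry ice, thawed, washed in 100 mM Tris–HCl pH 7.5 at 4 °C. MALDI-TOF MS read-out is the normalized m/z 4964/4632 ratio, with a 40% cutoff used for hit calling; three biological replicates.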

Measured: Activity

CCN1CCN(Cc2ccc(NC(=O)c3ccc(C)c(Oc4ccnc5[nH]ccc45)c3)cc2C(F)(F)F)CC1
active: all assays above

CC[C@@H]1C(=O)N(C)c2cnc(Nc3ccc(C(=O)NC4CCN(C)CC4)cc3OC)nc2N1C1CCCC1
active: all assays above
